# Experimental data taken from ChEMBL document CHEMBL5303300, “EUbOPEN Chemogenomics Library - Multiplex” (2023).
# Several values for one entry are separate records, joined by “and”; a condition that tells them apart may be missing. Identical values can stand only once.
# System: U2OS
# Experiment: Multiplex assay against U2OS
# Type: toxicity, cell-based
# Settings: human, number of replicates 2
# Summary of the method: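 Live cells carried four stains from seeding: Hoechst33342, BioTracker Green Microtubule Cytoskeleton Dye, MitoTracker Red and Annexin V Alexa Fluor 680. They were imaged on a CQ1 microscope at 37°C and 5% CO2 after compound addition. Using CellPathfinder machine-learning gating, cells were split into Hoechst high-intensity objects or normal cells, normal cells into healthy, pyknosed or fragmented nuclei, and pyknosed cells into mitotic or apoptotic; tubulin, mitochondrial-mass and membrane-permeability phenotypes are per cents of healthy-nucleus cells.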
# [1] = 12 h, 1 µM, compound concentration 1 uM
# [2] = 12 h, 10 µM, compound concentration 10 uM
# [3] = 24 h, 1 µM, compound concentration 1 uM
# [4] = 24 h, 10 µM, compound concentration 10 uM
# [5] = 48 h, 1 µM, compound concentration 1 uM
# [6] = 48 h, 10 µM, compound concentration 10 uM
smiles,measurement,setting,value
Cc1ccc2c(c1CCC(=O)O)CC[C@@H](NS(=O)(=O)c1ccc(Cl)cc1)C2 [TERUTROBAN],Population Apoptotic (%),[1],44% and 33%
same,Population Healthy Nuclei (%),[1],83% and 55%
same,Population Hoechst High Intensity Objects (%),[1],0%
same,Population Membrane Permeable-Phenotype (%),[1],1% and 0%
same,Population Mitochondria Different-Phenotype (%),[1],1% and 0%
same,Population Mitotic Cells (%),[1],56% and 66%
same,Population Normal (%),[1],100%
same,Population Pyknosed Nuclei (%),[1],11% and 7%
same,Population Tubulin-Different-Phenotype (%),[1],92% and 47%
same,Population Apoptotic (%),[2],44% and 50%
same,Population Fragmented Nuclei (%),[2],8% and 2%
same,Population Healthy Nuclei (%),[2],76% and 86%
same,Population Hoechst High Intensity Objects (%),[2],0%
same,Population Membrane Permeable-Phenotype (%),[2],4% and 2%
same,Population Mitochondria Different-Phenotype (%),[2],2% and 0%
same,Population Mitotic Cells (%),[2],55% and 50%
same,Population Normal (%),[2],100%
same,Population Pyknosed Nuclei (%),[2],15% and 10%
same,Population Tubulin-Different-Phenotype (%),[2],73% and 87%
same,Population Apoptotic (%),[3],50% and 61%
same,Population Healthy Nuclei (%),[3],61% and 87%
same,Population Hoechst High Intensity Objects (%),[3],0%
same,Population Membrane Permeable-Phenotype (%),[3],0% and 1%
same,Population Mitochondria Different-Phenotype (%),[3],0%
same,Population Mitotic Cells (%),[3],50% and 38%
same,Population Normal (%),[3],100%
same,Population Pyknosed Nuclei (%),[3],5% and 8%
same,Population Tubulin-Different-Phenotype (%),[3],66% and 92%
same,Population Apoptotic (%),[4],66% and 62%
same,Population Fragmented Nuclei (%),[4],9% and 2%
same,Population Healthy Nuclei (%),[4],81% and 87%
same,Population Hoechst High Intensity Objects (%),[4],0%
same,Population Membrane Permeable-Phenotype (%),[4],5% and 0%
same,Population Mitochondria Different-Phenotype (%),[4],3% and 0%
same,Population Mitotic Cells (%),[4],33% and 37%
same,Population Normal (%),[4],100%
same,Population Pyknosed Nuclei (%),[4],8% and 10%
same,Population Tubulin-Different-Phenotype (%),[4],75% and 92%
same,Population Apoptotic (%),[5],37% and 58%
same,Population Healthy Nuclei (%),[5],66% and 91%
same,Population Hoechst High Intensity Objects (%),[5],0%
same,Population Membrane Permeable-Phenotype (%),[5],2%
same,Population Mitochondria Different-Phenotype (%),[5],0%
same,Population Mitotic Cells (%),[5],62% and 41%
same,Population Normal (%),[5],100%
same,Population Pyknosed Nuclei (%),[5],11% and 5%
same,Population Tubulin-Different-Phenotype (%),[5],73% and 94%
same,Population Apoptotic (%),[6],25% and 57%
same,Population Fragmented Nuclei (%),[6],3% and 1%
same,Population Healthy Nuclei (%),[6],85% and 91%
same,Population Hoechst High Intensity Objects (%),[6],0%
same,Population Membrane Permeable-Phenotype (%),[6],4% and 1%
same,Population Mitochondria Different-Phenotype (%),[6],4% and 0%
same,Population Mitotic Cells (%),[6],75% and 42%
same,Population Normal (%),[6],100%
same,Population Pyknosed Nuclei (%),[6],10% and 6%
same,Population Tubulin-Different-Phenotype (%),[6],72% and 93%
COc1cc(Nc2cnc(C#N)c(O[C@H](C)CN(C)C)n2)ncc1-c1cnn(C)c1,Population Apoptotic (%),[1],100% and 59%
same,Population Healthy Nuclei (%),[1],63% and 83%
same,Population Hoechst High Intensity Objects (%),[1],0%
same,Population Mitochondria Different-Phenotype (%),[1],8% and 2%
same,Population Normal (%),[1],100%
same,Population Pyknosed Nuclei (%),[1],10% and 11%
same,Population Tubulin-Different-Phenotype (%),[1],75% and 63%
same,Population Apoptotic (%),[2],88% and 56%
same,Population Healthy Nuclei (%),[2],39% and 74%
same,Population Hoechst High Intensity Objects (%),[2],0%
same,Population Mitochondria Different-Phenotype (%),[2],6% and 8%
same,Population Normal (%),[2],100%
same,Population Pyknosed Nuclei (%),[2],21% and 15%
same,Population Tubulin-Different-Phenotype (%),[2],25% and 32%
same,Population Apoptotic (%),[3],50% and 76%
same,Population Healthy Nuclei (%),[3],67% and 86%
same,Population Hoechst High Intensity Objects (%),[3],0%
same,Population Membrane Permeable-Phenotype (%),[3],0% and 2%
same,Population Mitochondria Different-Phenotype (%),[3],0%
same,Population Mitotic Cells (%),[3],50% and 24%
same,Population Normal (%),[3],100%
same,Population Pyknosed Nuclei (%),[3],10% and 8%
same,Population Tubulin-Different-Phenotype (%),[3],81% and 72%
same,Population Apoptotic (%),[4],87% and 64%
same,Population Fragmented Nuclei (%),[4],33% and 11%
same,Population Healthy Nuclei (%),[4],37% and 67%
same,Population Hoechst High Intensity Objects (%),[4],6% and 2%
same,Population Mitochondria Different-Phenotype (%),[4],20% and 9%
same,Population Mitotic Cells (%),[4],12% and 35%
same,Population Normal (%),[4],93% and 97%
same,Population Pyknosed Nuclei (%),[4],29% and 20%
same,Population Tubulin-Different-Phenotype (%),[4],60% and 44%
same,Population Apoptotic (%),[5],66% and 62%
same,Population Healthy Nuclei (%),[5],55% and 83%
same,Population Hoechst High Intensity Objects (%),[5],0%
same,Population Membrane Permeable-Phenotype (%),[5],2%
same,Population Mitochondria Different-Phenotype (%),[5],0%
same,Population Mitotic Cells (%),[5],33% and 37%
same,Population Normal (%),[5],100% and 99%
same,Population Pyknosed Nuclei (%),[5],28% and 12%
same,Population Tubulin-Different-Phenotype (%),[5],94% and 74%
same,Population Apoptotic (%),[6],100% and 85%
same,Population Fragmented Nuclei (%),[6],31% and 20%
same,Population Healthy Nuclei (%),[6],20% and 46%
same,Population Hoechst High Intensity Objects (%),[6],3% and 0%
same,Population Membrane Permeable-Phenotype (%),[6],16% and 7%
same,Population Mitochondria Different-Phenotype (%),[6],16% and 10%
same,Population Mitotic Cells (%),[6],0% and 14%
same,Population Normal (%),[6],96% and 99%
same,Population Pyknosed Nuclei (%),[6],48% and 33%
same,Population Tubulin-Different-Phenotype (%),[6],50% and 59%
CS(=O)(=O)c1ccc(C(=O)Nc2cccc(COc3ccc(Br)cc3CN[C@H]3CCC[C@@H]3O)c2)c(Cl)c1.O=CO,Population Apoptotic (%),[1],50% and 70%
same,Population Healthy Nuclei (%),[1],78% and 79%
same,Population Hoechst High Intensity Objects (%),[1],0%
same,Population Normal (%),[1],100%
same,Population Apoptotic (%),[2],59% and 100%
same,Population Healthy Nuclei (%),[2],70% and 80%
same,Population Hoechst High Intensity Objects (%),[2],0%
same,Population Normal (%),[2],99% and 100%
same,Population Apoptotic (%),[3],87% and 73%
same,Population Healthy Nuclei (%),[3],71% and 82%
same,Population Hoechst High Intensity Objects (%),[3],0%
same,Population Normal (%),[3],100%
same,Population Apoptotic (%),[4],88% and 79%
same,Population Healthy Nuclei (%),[4],47% and 63%
same,Population Hoechst High Intensity Objects (%),[4],0%
same,Population Normal (%),[4],100% and 99%
same,Population Apoptotic (%),[5],44% and 86%
same,Population Healthy Nuclei (%),[5],80% and 83%
same,Population Hoechst High Intensity Objects (%),[5],0%
same,Population Normal (%),[5],100%
same,Population Apoptotic (%),[6],92%
same,Population Healthy Nuclei (%),[6],50% and 57%
same,Population Hoechst High Intensity Objects (%),[6],1% and 0%
same,Population Normal (%),[6],98% and 100%
